SIRT5 inh: inhibitors of human sirtuin-5 desuccinylase | Q9NXA8 | hit rate 1.1% among 330,000 | AID 652115 | inhibition, % at 15 µM | Purified SirT5, succinyl-peptide AMC, trypsin-coupled fluorescence; in the data active = inhibition above about 15%
Target sequence (Q9NXA8 whole entry, looked up): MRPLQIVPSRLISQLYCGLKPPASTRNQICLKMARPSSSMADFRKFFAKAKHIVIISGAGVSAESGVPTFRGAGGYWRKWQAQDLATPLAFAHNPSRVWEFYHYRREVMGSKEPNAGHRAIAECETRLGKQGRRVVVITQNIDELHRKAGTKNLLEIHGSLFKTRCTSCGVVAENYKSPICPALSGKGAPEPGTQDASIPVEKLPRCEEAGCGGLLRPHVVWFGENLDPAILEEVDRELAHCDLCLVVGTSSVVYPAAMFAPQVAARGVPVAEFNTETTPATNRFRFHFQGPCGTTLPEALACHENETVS
CASP6 VEID inh: blocks human caspase-6 cleavage activity; P55212; purified caspase-6, Z-VEID-R110 cleavage fluorescence; inhibition, % at 12.5 µM; hit rate 0.53% among 350,000; AID 686996;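 active = mean inhibition across replicates at least about 35%, with every replicate also reaching that limit, limit read from the data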;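 also: 0% = median of neutral control wells and 100% = no fluorescence left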
Target sequence (P55212 24-179 limits assumed): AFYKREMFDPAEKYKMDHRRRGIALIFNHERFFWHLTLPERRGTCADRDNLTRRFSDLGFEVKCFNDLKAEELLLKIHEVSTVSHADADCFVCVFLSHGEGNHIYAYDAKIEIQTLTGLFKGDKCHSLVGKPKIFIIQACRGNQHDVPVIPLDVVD
Target sequence (P55212 194-293 limits assumed): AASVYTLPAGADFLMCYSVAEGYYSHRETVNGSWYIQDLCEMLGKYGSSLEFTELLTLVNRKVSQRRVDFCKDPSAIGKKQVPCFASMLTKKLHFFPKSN
FGF22 binding: binders of recombinant human FGF22 by thermal shift; SYPRO orange fluorescence; percent of sucrose octasulfate shift, DMSO zero; activity (Tm shift, normalised), % at 9.99 µM; AID 651658; Q9HCT0; hit rate 1.5% among 340,000;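 active = mean Tm shift, scaled 0 neutral to 100 positive control, at about 1.3% or above, every replicate too, limit read from the data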
NSD2 HMT inh: blocks human histone methyltransferase NSD2. O96028. NSD2 peptide methylation, AlphaScreen, 120 min. inhibition, % at 12.5 µM. hit rate 0.54% among 310,000. AID 743445; in the data active = inhibition above about 50%
UCH37 DUB inh: inhibitors of human deubiquitinating enzyme UCH37 | purified proteasome/UCH37, Ub-AMC cleavage fluorescence | inhibition, % (test concentration not listed) | hit rate 0.33% among 330,000 | Q9Y5K5 | AID 588478;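 active = mean inhibition over replicate wells above about 20%, limit read from the data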;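 also: 0% = compound-free wells with enzyme and 100% = wells lacking proteasome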
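Material: human UCH37 enzyme supplied as purified proteasome complex. Measure: % inhibition of Ub-AMC cleavage fluorescence. Medium: pH 7.4 Tris-HCl (50 mM) with ovalbumin, ATP-MgCl2, DTT. Times: 30 min preincubation with enzyme, 25 min cleavage at room temperature. Detection: AMC fluorescence intensity at 355/460 nm.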
* marks the source's active call; other numbers are inactive results; . = not tested or not shown; ! = not active in a repeat. Compounds with a hit are over-represented: about 2.6% of the library has one in this group of screens.

SMILES | SIRT5 inh | CASP6 VEID inh | FGF22 binding | NSD2 HMT inh | UCH37 DUB inh
CC(C)(C)c1ccc(C(=O)NC(CC(=O)O)c2ccc(OC3CCCC3)cc2)cc1 (stereo not given) | 4 | 1 | 0 | 0 | 3
CC(=O)NC1C(=O)N(CCN2CCOCC2)c2ccc(Br)cc21 (stereo not given) | -1 | 34 | 0 | -2 | .
O=C(NCc1ccco1)C1CCCN1C(=O)Nc1cccc(Cl)c1 (stereo not given) | 1 | 1 | 43* | -6 | 0
CCC(=O)N1CC2(C1)[C@H](c1ccccc1)[C@H](CO)N2CCC(F)(F)F | 1 | 0 | 0 | . | .
CC(C)CC#Cc1ccc2c(c1)O[C@H](CN(C)C(=O)C1CCCCC1)[C@@H](C)CN([C@H](C)CO)S2(=O)=O | 21* | 0 | 0 | . | .
C=C(C)C(=O)Nc1cccc(C2=NOC3(C2)C[C@@H](C(N)=O)N(C(=O)/C=C/C=C/C)C3)c1 (stereo not given in full) | . | 51* | 0 | . | 1
CN(C)c1cccc2c1c(NS(=O)(=O)c1cn(C)cn1)nn2C | 4 | 52* | -1 | 78* | -26
O=C(c1ccc2c(c1)OCO2)N1CC2(C1)[C@H](c1ccccc1)[C@H](CO)N2C(=O)C1CC1 | -5 | 2 | . | . | .
CC(=O)Nc1c(O)nc(SCC(=O)Nc2nnc(CC(C)C)s2)[nH]c1=O | . | . | . | -3 | 2
Cc1noc(C)c1NC(=O)Nc1ccc2c(c1)C(=O)N([C@@H](C)CO)C[C@@H](C)[C@@H](CN(C)S(=O)(=O)c1cn(C)cn1)OCCCC[C@@H](C)O2 | 17* | -3 | 0 | . | .
CC1CN(C(=O)c2cc3cc([N+](=O)[O-])ccc3oc2=O)CC(C)O1 (stereo not given) | 3 | 2 | 0 | -2 | 7
CO[C@@H]1CN(C)C(=O)c2ccc(NC(C)=O)cc2OC[C@@H](C)N(Cc2ccccn2)C[C@@H]1C | -1 | 1 | 0 | . | .
CC1(C)Cc2ccccc2C(=O)N1 | . | . | . | -6 | 26*
Fc1ccc(NC(=S)NCCc2ccccn2)cc1 | -4 | -3 | 44* | 0 | 4
C[C@H]1CCCCO[C@H](CN(C)C(=O)Nc2cccc3ccccc23)[C@@H](C)CN([C@@H](C)CO)C(=O)c2cc(NS(=O)(=O)c3ccc(F)cc3)ccc2O1 | 17* | 1 | . | . | .
COC(=O)C1CN(C(=O)COc2ccc(C)cc2)c2ccccc2O1 (stereo not given) | 35* | -1 | 0 | 0 | 3
C[C@H]1CN([C@@H](C)CO)C(=O)c2cc(NS(=O)(=O)c3cccs3)ccc2O[C@H]1CN(C)S(=O)(=O)c1ccccc1 | 4 | 3 | -1 | . | .
C[C@@H]1CN([C@H](C)CO)C(=O)c2ccccc2-c2ccccc2CO[C@@H]1CN(C)Cc1cccc(C(F)(F)F)c1 | 5 | -1 | 0 | . | .
COCc1cc(SC2CCCCC2)nc(C)n1 | . | 1 | 43* | -2 | 1
O=c1c2c([N+](=O)[O-])cc([N+](=O)[O-])cc2sn1Cc1ccccc1 | 20* | 1 | 0 | . | .
C[C@@H]1CN([C@H](C)CO)S(=O)(=O)c2ccc(-c3ccccc3F)cc2O[C@H]1CN(C)Cc1ccncc1 | 7 | -2 | -1 | . | .
COc1ccc(S(=O)(=O)N(C)C[C@H]2OCCCC[C@@H](C)Oc3ccc(NC(=O)Nc4cccc5ccccc45)cc3C(=O)N([C@@H](C)CO)C[C@H]2C)cc1 | -14 | 1 | 1.5* | . | .
Cc1onc(-c2ccccc2)c1-c1csc(N/N=C/c2ccccc2Cl)n1 | -4 | 1 | 0 | 1 | .
C[C@@H]1CN([C@@H](C)CO)C(=O)Cc2cc(NC(=O)Cc3ccccc3)ccc2O[C@H]1CN(C)Cc1ccc(C(F)(F)F)cc1 | 13 | 1 | 0 | . | .
Cn1ncc2c(=O)n(/N=C/c3ccccc3)cnc21 | -2 | -2 | 44* | -2 | .
SMILES | SIRT5 inh | CASP6 VEID inh | FGF22 binding | NSD2 HMT inh | UCH37 DUB inh
CSc1nc2c(c(=O)[nH]1)C(c1ccc(F)cc1)CC(=O)N2 (stereo not given) | -6 | -2 | 43* | -3 | 2
Cc1ccc(CN2CCN(N=C/C(Br)=C\c3ccccc3)CC2)cc1 | . | . | . | . | 5
C[C@@H]1CN([C@H](C)CO)C(=O)Cc2cc(NS(C)(=O)=O)ccc2O[C@@H]1CN(C)CC1CC1 | 17* | 3 | 0 | . | .
C[C@@H]1CN([C@H](C)CO)C(=O)c2cccc(NS(=O)(=O)c3ccc(Cl)cc3)c2O[C@@H]1CN(C)S(C)(=O)=O | 3 | 1 | 0 | . | .
CCn1c(SCC(=O)NN=Cc2cc(OC)c(O)c(OC)c2)nc2ccccc21 | . | . | . | . | 1
C[C@@H]1CCCCO[C@H](CN(C)C(=O)C2CCCCC2)[C@@H](C)CN([C@H](C)CO)C(=O)c2cc(NC(=O)Nc3cccc4ccccc34)ccc2O1 | 1 | -2 | 1.3* | . | .
CCOc1ccc(NC(=O)c2ccc(NC(=S)NC3CC3)cc2)cc1 | -3 | 1 | 1.9* | -1 | 0
C[C@H]1CN([C@@H](C)CO)C(=O)c2cc(NC(=O)C3CC3)ccc2O[C@@H]1CN(C)C(=O)Nc1ccc(C(F)(F)F)cc1 | 0 | -1 | 0 | . | .
O=C(NC1CCCCCC1)C(=O)NC1CCCC1 | . | . | . | -3 | 1
Cc1ccccc1NC(=O)C(C)OC(=O)C1CC(=O)N(Cc2ccco2)C1 (stereo not given) | -4 | 55* | 0 | 1 | 2
C[C@@H]1CCCCO[C@@H](CN(C)Cc2ccc(C(F)(F)F)cc2)[C@H](C)CN([C@@H](C)CO)C(=O)c2cc(NS(=O)(=O)c3ccccc3)ccc2O1 | 21* | 1 | . | . | .
COc1cccc2c1C(=O)C=C(C)C2=O | -7 | 3 | 0 | 8 | 18
COc1cc(C(=O)NCCN2CCN(C(=O)c3cc(OC)c(OC)c(OC)c3)CC2)cc(OC)c1OC | 29* | 0 | 0 | 1 | 4
COc1cc(C(=O)NCCCc2nc3ccccc3n2Cc2cc(C)ccc2C)cc(OC)c1OC | 19* | 1 | 0 | . | -2
Cc1noc(C)c1S(=O)(=O)N(C)C[C@@H]1OCCCC[C@@H](C)Oc2ccc(NC(=O)Nc3cccc4ccccc34)cc2C(=O)N([C@H](C)CO)C[C@@H]1C | 20* | 1 | 0 | . | .
CNC(=O)C[C@H]1CC[C@@H]2[C@@H](COc3ccc(NC(=O)C(C)C)cc3C(=O)N2C)O1 | . | . | 0 | . | .
Cn1c(NN=Cc2cccc(O)c2)cc(=O)n(C)c1=O | . | . | . | . | 13
CCN1CCN(CCCNC(=O)CCc2nc(-c3ccc(OC)cc3)no2)CC1 | 0 | -5 | 43* | 4 | 5
COc1ccc(N2CCN(C(c3cccs3)C(C)NC(=O)c3ccco3)CC2)cc1 (stereo not given) | . | . | . | 3 | 1
Cc1nnc(N2C(=O)c3oc4ccccc4c(=O)c3C2c2ccco2)s1 (stereo not given) | . | 38* | 0 | . | 2
COc1ccc(S(=O)(=O)Nc2ccc3c(c2)CC(=O)N([C@@H](C)CO)C[C@@H](C)[C@@H](CN(C)CC2CCCCC2)O3)cc1 | 13 | 1 | 0 | . | .
CO[C@@H]1CN(C)C(=O)c2ccc(NC(C)=O)cc2OC[C@H](C)N(Cc2nccs2)C[C@H]1C | -3 | -1 | 0 | . | .
CO[C@@H](CN(C)Cc1ccc2c(c1)OCO2)[C@@H](C)CN(C(=O)Nc1ccc(F)cc1)[C@H](C)CO | 21* | -1 | 0 | . | .
Cc1ccc(C(NC(=O)NN2CCN(C)CC2)C(Cl)Cl)cc1F (stereo not given) | -1 | -7 | 0 | -1 | 3
O=C1c2cccnc2C(=O)N1Cc1ccccc1 | 11 | 3 | 0 | . | 2
COc1ccc(N=Cc2c(C)[nH][nH]c2=O)cc1 | 2 | 0 | 43* | 3 | 5

Source: PubChem (several laboratories)
